# Assay results taken from ChEMBL document CHEMBL1141532, “Design and synthesis of tetrazole-based growth hormone secretagogue: the SAR studies of the O-benzyl serine side chain” (Bioorg Med Chem Lett, 2008).
# Key:
# [1] = biological target: Growth hormone secretagogue receptor type 1 (Homo sapiens, UniProt Q92847); assay: […] human growth hormone secretagogue receptor assessed as measuring intracellular calcium level by FLIPR assay; type: functional, cell-based
# [2] = system: Rattus norvegicus; assay: Increase of growth hormone release in rat plasma at 1.74 umol/kg, iv after 15 mins by radioimmunoassay relative to control; type: functional
# In short: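 Acute model in anesthetized rats. Dosed intravenously at 1.74 μmol/kg. Blood was drawn 15 min later and plasma was isolated. Rat GH was measured by radioimmunoassay. Results are given as percent increase in GH release over vehicle-treated control animals.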
# Chain of Growth hormone secretagogue receptor type 1 (Q92847 whole entry): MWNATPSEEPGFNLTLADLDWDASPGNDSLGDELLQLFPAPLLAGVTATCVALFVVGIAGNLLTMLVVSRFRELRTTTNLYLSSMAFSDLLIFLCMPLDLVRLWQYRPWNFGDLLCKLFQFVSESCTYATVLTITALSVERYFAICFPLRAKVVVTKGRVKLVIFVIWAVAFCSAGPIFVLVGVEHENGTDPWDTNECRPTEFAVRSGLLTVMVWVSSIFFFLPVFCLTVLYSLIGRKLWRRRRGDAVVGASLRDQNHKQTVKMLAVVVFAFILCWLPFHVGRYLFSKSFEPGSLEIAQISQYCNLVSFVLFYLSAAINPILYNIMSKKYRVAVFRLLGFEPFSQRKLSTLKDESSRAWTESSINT
EC50 [1],SMILES,Activity [2]
1.04 nM,Cc1noc(C)c1-c1ccccc1COC[C@@H](NC(=O)C(C)(C)N)c1nnnn1CCOC(=O)NCCCCO,5237%
1.79 nM,CC(C)(N)C(=O)N[C@H](COCc1cccc(C(F)(F)F)c1)c1nnnn1CCOC(=O)NCCCCO,
33.2 nM,CC(C)(N)C(=O)N[C@H](COCc1ccc(OC(F)(F)F)cc1)c1nnnn1CCOC(=O)NCCCCO,
1.11 nM,COc1ccccc1COC[C@@H](NC(=O)C(C)(C)N)c1nnnn1CCOC(=O)NCCCCO,
1.18 nM,CC(C)(N)C(=O)N[C@H](COCc1ccccc1-c1cccnc1)c1nnnn1CCOC(=O)NCCCCO,
,CC(C)(N)C(=O)N[C@H](COCc1ccccc1)c1nnnn1CCOC(=O)NCCCCO,750%
0.34 nM,CC(C)(N)C(=O)N[C@H](COCc1ccccc1-c1ccccc1)c1nnnn1CCOC(=O)NCCCCO,836%
1.6 nM,CC(C)(N)C(=O)N[C@H](COCc1cccc(Cl)c1)c1nnnn1CCOC(=O)NCCCCO,
34 nM,CC(C)(N)C(=O)N[C@H](COCc1cc(C(F)(F)F)cc(C(F)(F)F)c1)c1nnnn1CCOC(=O)NCCCCO,
0.45 nM,CC(C)(N)C(=O)N[C@H](COCc1ccccc1Cl)c1nnnn1CCOC(=O)NCCCCO,
3.1 nM,CC(C)(N)C(=O)N[C@H](COCc1cccc(OC(F)(F)F)c1)c1nnnn1CCOC(=O)NCCCCO,
0.72 nM,CC(C)(N)C(=O)N[C@H](COCc1ccccc1C(F)(F)F)c1nnnn1CCOC(=O)NCCCCO,
1.66 nM,CC(C)(N)C(=O)N[C@H](COCC1CCCCC1)c1nnnn1CCOC(=O)NCCCCO,1654%
1.26 nM,CC(C)(N)C(=O)N[C@H](COCc1ccccc1C#N)c1nnnn1CCOC(=O)NCCCCO,920%
6.75 nM,CC(C)(N)C(=O)N[C@H](COCc1cc(Cl)cc(Cl)c1)c1nnnn1CCOC(=O)NCCCCO,
0.51 nM,Cc1ccccc1COC[C@@H](NC(=O)C(C)(C)N)c1nnnn1CCOC(=O)NCCCCO,1441%
0.61 nM,CC(C)(N)C(=O)N[C@H](COCc1cccc(Cl)c1Cl)c1nnnn1CCOC(=O)NCCCCO,
0.42 nM,CC(C)(N)C(=O)N[C@H](COCc1ccc(F)cc1F)c1nnnn1CCOC(=O)NCCCCO,1081%
